In article PMC4556268 (Biochemistry, 2008):
Like-named read-outs stand apart in the source and are kept apart here. Each block holds one compound with its values, some of them ahead of it.

How the values were obtained:
[1] = molecular target: T1, RhoGDIα (Homo sapiens, UniProt P52565); format: binding
T1 sequence (P52565 1-204): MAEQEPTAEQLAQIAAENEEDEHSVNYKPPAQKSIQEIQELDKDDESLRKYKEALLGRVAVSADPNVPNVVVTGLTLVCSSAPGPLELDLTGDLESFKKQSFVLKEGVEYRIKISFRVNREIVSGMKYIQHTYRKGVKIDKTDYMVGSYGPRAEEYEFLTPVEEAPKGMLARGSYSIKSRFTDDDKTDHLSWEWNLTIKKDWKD
How it was run: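 For n-alkanols, halothane was equilibrated first, then alkanol titrated from stocks while emission at 330 nm was tracked; buffer-only additions controlled for halothane evaporation. For AGGC (0–300 µM), 30 min preincubation ±1 mM halothane in gas-tight syringes, then dilution into cuvette. Recovery […] fitted by Hill-type equation (EC50, Fmax, h).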

[2] = molecular target: T2, RhoGDIα–Cdc42 complex (Homo sapiens, UniProt P52565); format: biochemical; settings: for effect on association of Cdc42 with membranes (Req,Cdc42) / Cdc42–RhoGDIα Dissociation h: with EDTA and GMPPNP; for Cdc42–RhoGDIα Dissociation h: fit to Eq. 6
T2 sequence (P52565 1-204): T1 sequence (P52565 1-204)
How it was run: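 SPR on L1 chip at 25°C. Running buffer 10 mM HEPES pH 7.4, 150 mM NaCl. Surface cleaned with 10 mM CHAPS; POPC/POPS (4:1) 100 nm LUV captured at 5 µL/min for 15 min; conditioned with 10 mM glycine pH 1.5 and 10 mM NaOH. RhoGDIα–Cdc42 complex typically 0.5 µM in Buffer A with 50 µM GMPPNP and n-alkanol. 14.3 mM EDTA initiated exchange and dissociation. Req from first-order fits versus complex concentration.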

[3] = molecular target: T1, RhoGDIα; format: binding; remark: listed apart in the source
How it was run: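 RhoGDIα at 500 nM in 2.8 mL Buffer B (pH 7.5 Tris) in screw-top sealed cuvette with minimal headspace; halothane 0–800 µM; 60 min at room temperature. Steady-state tryptophan emission spectra, excitation 295 nm. Quenching taken as FQ/F0, averaging >10 points at the emission maximum. Fitted to Eq. 1 for Kd, h and maximal quenching.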

[4] = molecular target: T1, RhoGDIα; test: Photo-affinity labeling of RhoGDIα with azialcohols, LC-MSMS; format: binding
[5] = molecular target: Cdc42 (Homo sapiens, UniProt P60953); settings: 50 mM (results not shown)
[6] = read-out: Halothane Binding EC50, 0.2 mM halothane, RhoGDIα 500 nM, fit to Eq. 2
[7] = read-out: Halothane Binding KI, 0.2 mM halothane, calculated using Eq. 3

Cdc42, sequence (P60953 whole entry): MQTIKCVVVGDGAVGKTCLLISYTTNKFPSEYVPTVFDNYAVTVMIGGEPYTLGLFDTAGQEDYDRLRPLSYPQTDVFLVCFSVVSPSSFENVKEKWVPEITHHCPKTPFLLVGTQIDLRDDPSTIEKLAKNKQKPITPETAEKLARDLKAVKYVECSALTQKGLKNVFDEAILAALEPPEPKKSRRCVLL

Structure (SMILES): CCCCCCO [n-hexanol]
- effect on halothane-induced tryptophan quenching ([1]; 0.2 mM halothane): did not reach saturation within the concentration range used
- effect on association of Cdc42 with membranes (Req,Cdc42) [2]: unaffected

Structure (SMILES): CCCCCCCO [n-heptanol]
- effect on halothane-induced tryptophan quenching ([1]; 0.2 mM halothane): negligible effects
- effect on association of Cdc42 with membranes (Req,Cdc42) [2]: unaffected

Structure (SMILES): CC(=O)N[C@@H](CSC/C=C(\C)CC/C=C(\C)CC/C=C(\C)CCC=C(C)C)C(=O)O [AGGC, N-acetyl geranylgeranyl cysteine]
- effect on RhoGDIα tryptophan fluorescence in the absence of halothane ([1]; control without halothane (results not shown)): unaffected
- Ki ([1]; read-out: KI for the displacement of halothane, from EC50 by Eq. 3): 0.01 mM

Structure (SMILES): FC(F)(F)C(Cl)Br (stereo not shown) [halothane, 2-bromo-2-chloro-1,1,1-trifluoroethane]
- Kd [3]: 0.147 ± 0.007 mM
- blue shift in the emission maxima ([3]; dose dependent, halothane 0–800 µM): ~ 2 nm
- Hill coefficient h for halothane binding ([3]; fit to Eq. 1): 0.91±0.2
- plateau tryptophan fluorescence intensity, of the original signal ([3]; halothane 0–800 µM): ~ 30%

Structure (SMILES): CCCCCC1(CCO)N=N1 [3-azioctanol]
- Lowest 3-azialcohol concentration where photoincorporation was detected ([4]; AGGC +): 10 µM
- Lowest 3-azialcohol concentration where photoincorporation was detected ([4]; AGGC –): 10 µM
- photolabeling of E193 ([4]; at levels up to 1 mM): not photolabeled

Structure (SMILES): CC1(CCO)N=N1 [3-azibutanol]
- Lowest 3-azialcohol concentration where photoincorporation was detected ([4]; AGGC +): 100 µM
- Residue photolabeled / photolabeled peptide ([4]; AGGC –): Photolabeled peptide not detected

Now from value to compound, other results behind:

- Halothane Binding Fmax ([1]; 0.2 mM halothane, fit to Eq. 2): 40 ± 9
- Halothane Binding h ([1]; 0.2 mM halothane, fit to Eq. 2): 1.2 ± 0.2
- EC50 [1, 6]: 48 ± 4.5 mM
- Ki [1, 7]: 20 ± 2 mM
Structure (SMILES): CCCO [n=3]

- Halothane Binding h ([1]; 0.2 mM halothane, fit to Eq. 2): 1.4 ± 0.4
- EC50 [1, 6]: 100 ± 58 mM
- Ki [1, 7]: 42 ± 24 mM
- Cdc42–RhoGDIα Dissociation h [2]: 1.2 ± 0.2
Structure (SMILES): CCO [n=2, ethanol]

- Fmax for displacement of halothane ([1]; 0.1 mM halothane): 0.55 ± 0.06
- h for displacement of halothane ([1]; 0.1 mM halothane): 1.0 ± 0.4
- Fmax for displacement of halothane ([1]; 0.2 mM halothane): 0.59 ± 0.04
- h for displacement of halothane ([1]; 0.2 mM halothane): 1.1 ± 0.2
- Halothane Binding Fmax ([1]; 0.2 mM halothane, fit to Eq. 2): 51 ± 4
- Halothane Binding h ([1]; 0.2 mM halothane, fit to Eq. 2): 1.1 ± 0.1
- Fmax for displacement of halothane ([1]; 0.5 mM halothane): 0.59 ± 0.05
- h for displacement of halothane ([1]; 0.5 mM halothane): 1.0 ± 0.1
- Fmax for displacement of halothane ([1]; 1.0 mM halothane): 0.65 ± 0.08
- h for displacement of halothane ([1]; 1.0 mM halothane): 1.2 ± 0.2
- Hill coefficient h ([1]; independent of halothane concentration or chain length): ~ 1
- EC50 ([1]; read-out: EC50 for displacement of halothane, 0.1 mM halothane): 3 ± 1 mM
- EC50 ([1]; read-out: EC50 for displacement of halothane, 0.2 mM halothane): 11 ± 3 mM
- EC50 ([1]; read-out: EC50 for displacement of halothane, 0.5 mM halothane): 22 ± 5 mM
- EC50 ([1]; read-out: EC50 for displacement of halothane, 1.0 mM halothane): 52 ± 8 mM
- EC50 [1, 6]: 10 ± 3 mM
- Ki [1, 7]: 4.2 ± 1.2 mM
- effect on association of Cdc42 with membranes ([2]; in the absence of EDTA and GMPPNP): negligible effects
- Cdc42–RhoGDIα Dissociation h [2]: 1.5 ± 0.3
Structure (SMILES): CCCCO [n=4, n-butanol]
- effect on rate and extent of exchange of MANT-GDP for GDP [5]: neither the rate nor the extent of exchange of MANT-GDP for GDP were affected
